Calls of active or inactive are those of the source. The calls are words filed in the database; no cut-off is given here.

One data set has as its target Cannabinoid receptor 1 (Homo sapiens, UniProt P21554). Kind of data set: biochemical. Type of data set: cell-based, CHO.
In data set [1] the target is T1, Cannabinoid receptor 2 (Homo sapiens, UniProt P34972). Kind of data set: Displacement of [3H]CP-55940 from human CB2 receptor expressed in CHO cell membranes after 1 hr by scintillation counting analysis.
For a further data set, the species on record is Homo sapiens. Kind of data set: Selectivity ratio of Ki for human CB1 receptor to Ki for human CB2 receptor. The gist of the method: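 Ki at CB1 and CB2 each determined by [3H]CP-55,940 competition binding; selectivity index computed as Ki(CB1)/Ki(CB2).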
For a further data set, the species on record is Mus musculus. The experiment in a line: Inhibition of RANKL/MCSF-induced osteoclastogenesis in C57BL/6 mouse BM-MNC after 7 days by TRAP staining-based inverted microscopic analysis. Type of data set: functional. The procedure, abridged: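 Mouse bone marrow mononuclear cells driven to osteoclasts with mouse RANKL plus M-CSF, compound or vehicle control added; osteoclast formation scored; triplicate, means ± SD.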

In data set [2] the target is T1, Cannabinoid receptor 2. Kind of data set: Inverse agonist activity at human CB2 receptor expressed in CHO cell membranes assessed as inhibition of forskolin-stimulated cAMP production after 45 mins by TR-FRET assay. The class given is functional, cell-based. The procedure, abridged:
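Functional cAMP readout by LANCE signal in CHO cells stably transfected with human CB2, tested across a concentration range; EC50 from concentration–response; means ± SEM of one representative experiment of two or more, run in duplicate or triplicate.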

The test system of a further data set is PBMC. The experiment in a line: Cytotoxicity against human PBMC at 5 uM after 72 hrs by trypan blue assay. The class given is cell-based.
Data set [3] can be described thus: Inhibition of RANKL/MCSF-induced osteoclastogenesis in C57BL/6 mouse BM-MNC at 5 uM after 7 days by TRAP staining-based inverted microscopic analysis relative to control. Further details: scale not given: the % may be the effect or the level left. Type of data set: functional. The procedure, abridged: (§1)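 Osteoclast formation assay using mouse bone marrow mononuclear cells stimulated with mouse RANKL plus M-CSF. Compounds were tested at 0.1, 1 and 5 μM, and inhibition was calculated relative to vehicle control. All experiments were run in triplicate and reported as mean ± standard deviation.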

Data set [4] can be described thus: Inhibition of RANKL/MCSF-induced osteoclastogenesis in C57BL/6 mouse BM-MNC at 1 uM after 7 days by TRAP staining-based inverted microscopic analysis relative to control. The class given is functional. Further details: scale not given: the % may be the effect or the level left. The procedure, abridged: as §1
Data set [5] in a line: Inhibition of RANKL/MCSF-induced osteoclastogenesis in C57BL/6 mouse BM-MNC at 0.1 uM after 7 days by TRAP staining-based inverted microscopic analysis relative to control. Further details: scale not given: the % may be the effect or the level left. Type of data set: functional. The procedure, abridged: as §1
The target of data set [6] is T1, Cannabinoid receptor 2. Kind of data set: Binding affinity to CB2 receptor (unknown origin). The procedure, abridged:
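Radioligand competition binding at CB2 using [3H]CP-55,940 as the labelled ligand; Ki derived from displacement; means ± SEM of at least three experiments, each run in duplicate.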

Chain of Cannabinoid receptor 1 (P21554 whole entry): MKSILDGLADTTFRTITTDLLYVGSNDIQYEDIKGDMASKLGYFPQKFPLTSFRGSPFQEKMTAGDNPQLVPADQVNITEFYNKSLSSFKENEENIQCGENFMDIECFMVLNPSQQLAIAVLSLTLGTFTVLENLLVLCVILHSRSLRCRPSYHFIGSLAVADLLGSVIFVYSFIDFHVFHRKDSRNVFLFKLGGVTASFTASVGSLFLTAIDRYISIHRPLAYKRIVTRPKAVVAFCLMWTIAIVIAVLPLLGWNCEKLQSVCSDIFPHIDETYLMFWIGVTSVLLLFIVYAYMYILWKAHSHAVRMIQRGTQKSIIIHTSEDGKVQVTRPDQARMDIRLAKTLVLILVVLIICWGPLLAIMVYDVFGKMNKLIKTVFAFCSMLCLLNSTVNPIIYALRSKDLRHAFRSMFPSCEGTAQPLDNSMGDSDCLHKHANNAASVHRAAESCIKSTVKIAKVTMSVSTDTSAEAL
T1 sequence (P34972 whole entry): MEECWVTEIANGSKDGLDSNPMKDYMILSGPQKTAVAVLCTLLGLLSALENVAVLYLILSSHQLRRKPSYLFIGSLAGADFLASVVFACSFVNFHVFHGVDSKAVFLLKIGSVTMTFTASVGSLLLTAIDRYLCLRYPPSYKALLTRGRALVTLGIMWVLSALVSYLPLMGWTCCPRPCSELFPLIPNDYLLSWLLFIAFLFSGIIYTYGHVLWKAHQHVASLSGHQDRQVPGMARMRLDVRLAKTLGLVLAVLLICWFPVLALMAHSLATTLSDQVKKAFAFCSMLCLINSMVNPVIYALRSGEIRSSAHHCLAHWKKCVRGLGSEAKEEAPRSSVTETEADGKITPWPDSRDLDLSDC

Consider `CCN(CC)c1ccc(CN(CC2CCCCC2)S(=O)(=O)c2ccc(C)cc2)cc1`, for which the inhibition constant (Ki) amounted to 560 nM on Cannabinoid receptor 1 and 34 nM on Cannabinoid receptor 2 [1]. Besides, the Ratio Ki in the data set filed under Homo sapiens worked out at 16.

Compound `CCN(CC)c1ccc(CN(Cc2ccccc2)S(=O)(=O)c2ccc(NC(C)=O)cc2)cc1` returned a Ki on Cannabinoid receptor 2 [1] of 470 nM.

In the case of `C=CCN(Cc1ccc(N(CC)CC)cc1)S(=O)(=O)c1ccc(C)cc1`, the figures for the Ki on Cannabinoid receptor 1 and at Cannabinoid receptor 2 [1] were 1250 nM and 66 nM, respectively. The Ratio Ki in the data set filed under Homo sapiens was 19.

Consider `CCN(CC)c1ccc(CN(c2ncc(C)s2)S(=O)(=O)c2ccc(OC)cc2)cc1`, for which the inhibitory constant (Ki) on Cannabinoid receptor 1 amounted to 600 nM; at Cannabinoid receptor 2 [1], 4 nM. Further, in the data set filed under Mus musculus, the outcome was Active. Besides, the 50% effective concentration (EC50) on Cannabinoid receptor 2 [2] was found to be 73 nM. For the same compound, the Ratio Ki in the data set filed under Homo sapiens was determined as 120.

With `Cc1ccc(S(=O)(=O)N(Cc2ccccc2)Cc2ccc(C(C)C)cc2)cc1`, the Ki on Cannabinoid receptor 2 [1] was determined as 230 nM.

In the case of `CCN(CC)c1ccc(CN(c2ccccc2)S(=O)(=O)c2ccc(OC)cc2)cc1`, the values for the inhibitory constant (Ki) at Cannabinoid receptor 1 and at Cannabinoid receptor 2 [1] were 500 nM and 5.4 nM, respectively. Also, the result in the data set listed under Mus musculus was Active. In addition, the 50% effective concentration (EC50) at Cannabinoid receptor 2 [2] was 2.5 nM. Besides, the Ratio Ki in the data set listed under Homo sapiens worked out at 92.

`CCN(CC)c1ccc(CN(Cc2ccccc2)S(=O)(=O)c2ccc(OC(F)(F)F)cc2)cc1`: the inhibition constant Ki at Cannabinoid receptor 2 [1] was determined as 577 nM.

Consider `CCN(CC)c1ccc(CN(Cc2ccccc2)S(=O)(=O)c2ccccc2)cc1`, for which the inhibitory constant (Ki) at Cannabinoid receptor 2 [1] stood at 170 nM.

Turning to `CCCCc1ccc(CN(Cc2ccccc2)S(=O)(=O)c2ccc(C)cc2)cc1`, the inhibition constant (Ki) at Cannabinoid receptor 2 [1] is 280 nM.

`CCN(CC)c1ccc(CN(Cc2ccccc2)S(=O)(=O)Cc2ccccc2)cc1` had a Ki on Cannabinoid receptor 2 [1] of 262 nM.

As to `CCN(CC)c1ccc(CNS(=O)(=O)c2ccc(C)cc2)cc1`, affinity on Cannabinoid receptor 2 [1] was put at a Ki of 3600 nM.

As to `CCN(CC)c1ccc(CN(c2ccccc2)S(=O)(=O)c2ccc(C)cc2)cc1`, the Ki on Cannabinoid receptor 1 stood at 81 nM; on Cannabinoid receptor 2 [1], 5.5 nM. The Activity entry in the data set on PBMC is on record as “Non-toxic”; in [3], 99.7%; in data set [4] it was 83%; in data set [5], 55%. Moreover, the concentration for a half-maximal effect (EC50) at Cannabinoid receptor 2 [2] came out at 8.2 nM. Also, the Ratio Ki in the data set filed under Homo sapiens came to 15.

Turning to `CCN(CC)c1ccc(CN(Cc2ccccc2)Cc2ccccc2)cc1`, the Ki at Cannabinoid receptor 2 [1] turned out to be 150 nM.

Take `CCN(CC)c1ccc(CN(C2CCCC2)S(=O)(=O)c2ccc(C)cc2)cc1`: the Ki worked out at 500 nM on Cannabinoid receptor 1 and 36 nM at Cannabinoid receptor 2 [1]. Moreover, the Ratio Ki in the data set listed under Homo sapiens worked out at 14.

With `CCN(CC)c1ccc(CN(C2CCCCC2)S(=O)(=O)c2ccc(OC)cc2)cc1`, the Ki on Cannabinoid receptor 1 was determined as 660 nM; at Cannabinoid receptor 2 [1] it was 75 nM. In addition, the Ratio Ki in the data set filed under Homo sapiens was determined as 9.

Compound `CCN(CC)c1ccc(CN(Cc2ccccc2)S(=O)(=O)c2ccc(-c3ccccc3)cc2)cc1` registered a Ki at Cannabinoid receptor 2 [1] of 166 nM.

`CCN(CC)c1ccc(CN(C2CCCCC2)S(=O)(=O)c2ccc(C)cc2)cc1`: the figures for the Ki at Cannabinoid receptor 1 and at Cannabinoid receptor 2 [1] were 210 nM and 18 nM, respectively. Also, the Ratio Ki in the data set filed under Homo sapiens worked out at 12.

`CCN(CC)c1ccc(CN(C2CCCCC2)S(=O)(=O)c2ccc(C(C)C)cc2)cc1`: the values for the Ki on Cannabinoid receptor 1 and on Cannabinoid receptor 2 [1] were 1400 nM and 55 nM, respectively. In addition, the Ratio Ki in the data set listed under Homo sapiens stood at 25.

As to `CCN(CC)c1ccc(CN(Cc2cccs2)S(=O)(=O)c2ccc(C)cc2)cc1`, the figures for the Ki at Cannabinoid receptor 1 and at Cannabinoid receptor 2 [1] were 610 nM and 14 nM, respectively. In addition, the Ratio Ki in the data set listed under Homo sapiens stood at 44.

With `CCOc1ccc(CN(Cc2ccccc2)S(=O)(=O)c2ccc(C)cc2)cc1`, on Cannabinoid receptor 2 [1], the Ki was 230 nM.

In the case of `O=S(=O)(c1ccc(Cl)cc1)N(Cc1ccc(N2CCCCC2)cc1)c1ccccc1`, the inhibition constant (Ki) on Cannabinoid receptor 2 [1] stood at 140 nM.

Take `CCN(CC)c1ccc(CN(Cc2ccco2)S(=O)(=O)c2ccc(C)cc2)cc1`: the inhibitory constant (Ki) at Cannabinoid receptor 1 is 570 nM; at Cannabinoid receptor 2 [1] it was 9.5 nM. Also, the Ratio Ki in the data set filed under Homo sapiens amounted to 60.

`Cc1ccc(S(=O)(=O)N(Cc2ccccc2)Cc2ccc(N(CCCl)CCCl)cc2)cc1` gave a Ki at Cannabinoid receptor 2 [1] of 166 nM.

As for `CCN(CC)c1ccc(CN(Cc2ccccc2)S(=O)(=O)c2ccc(F)cc2)cc1`, the Ki is 930 nM at Cannabinoid receptor 1 and 102 nM at Cannabinoid receptor 2 [1]. In the data set filed under Homo sapiens, the Ratio Ki stood at 9.

At Cannabinoid receptor 2 [1], `Cc1ccc(S(=O)(=O)N(Cc2ccccc2)Cc2ccc(N(C)C)cc2)cc1` returned a Ki of 680 nM.

Turning to `CCN(CC)c1ccc(CN(Cc2ccco2)S(=O)(=O)c2ccc(OC)cc2)cc1`, the inhibition constant Ki turned out to be 840 nM at Cannabinoid receptor 1 and 20 nM on Cannabinoid receptor 2 [1]. For the same compound, the Ratio Ki in the data set listed under Homo sapiens stood at 42.

With `CCN(CC)c1ccc(CN(Cc2ccccc2)S(=O)(=O)c2ccc(C(C)C)cc2)cc1`, the Ki at Cannabinoid receptor 1 stood at 520 nM; on Cannabinoid receptor 2 [1], 71 nM. In addition, in the data set listed under Homo sapiens, the Ratio Ki was 7.

For `CCN(CC)c1ccc(CN(Cc2ccccc2)S(=O)(=O)c2ccc(C)cc2)cc1`, the inhibitory constant (Ki) turned out to be 2300 nM at Cannabinoid receptor 1 and 53 nM at Cannabinoid receptor 2 [1]. Further, in the data set filed under Homo sapiens, the Ratio Ki was 43.

Regarding `Cc1ccc(S(=O)(=O)N(Cc2ccccc2)Cc2ccc(N3CCCCC3)cc2)cc1`, the results for the inhibition constant Ki on Cannabinoid receptor 1 and at Cannabinoid receptor 2 [1] were 1300 nM and 44 nM, respectively. For the same compound, the Ratio Ki in the data set listed under Homo sapiens is 28.

For `CCN(CC)c1ccc(CN(c2ccccc2)S(=O)(=O)c2ccc(C(C)C)cc2)cc1`, the inhibitory constant (Ki) at Cannabinoid receptor 1 was determined as 2000 nM; on Cannabinoid receptor 2 [1] it was 30 nM. In addition, the Ratio Ki in the data set listed under Homo sapiens was found to be 66.

At Cannabinoid receptor 2 [1], `CCCc1ccc(CN(Cc2ccccc2)S(=O)(=O)c2ccc(C)cc2)cc1` yielded a Ki of 130 nM.

`Cc1ccc(S(=O)(=O)N(Cc2ccc(N3CCCCC3)cc2)c2ccccc2)cc1` came in with a Ki on Cannabinoid receptor 2 [1] of 310 nM.

As to `CCN(CC)c1ccc(CN(Cc2ccccc2)S(=O)(=O)c2ccc(Cl)cc2)cc1`, the figures for the Ki at Cannabinoid receptor 1 and on Cannabinoid receptor 2 [1] were 430 nM and 73 nM, respectively. Further, the Ratio Ki in the data set filed under Homo sapiens was 6.

For `CCN(CC)c1ccc(CN(Cc2ccccc2)S(=O)(=O)c2ccc3ccccc3c2)cc1`, the inhibition constant (Ki) on Cannabinoid receptor 2 [1] was 190 nM.

As to `CCN(CC)c1ccc(CN(Cc2ccc(Cl)cc2)S(=O)(=O)c2ccc(C)cc2)cc1`, affinity on Cannabinoid receptor 2 [1] was put at a Ki of 210 nM.

Compound `CCN(CC)c1ccc(CN(Cc2ccccc2)S(=O)(=O)c2ccc(OC(C)C)cc2)cc1` displayed an inhibition constant Ki on Cannabinoid receptor 2 [1] of 94 nM.

At Cannabinoid receptor 2 [1], `Cc1ccc(S(=O)(=O)N(Cc2ccccc2)Cc2ccc(OC(C)C)cc2)cc1` had an inhibitory constant (Ki) of 174 nM.

As to `COc1ccc(S(=O)(=O)N(Cc2ccc(N3CCCCC3)cc2)c2ccccc2)cc1`, the inhibitory constant (Ki) at Cannabinoid receptor 1 is 590 nM; at Cannabinoid receptor 2 [1], 32 nM. Besides, the concentration for a half-maximal effect (EC50) at Cannabinoid receptor 2 [2] was found to be 49 nM. Besides, in the data set listed under Homo sapiens, the Ratio Ki was found to be 18.

`CCN(CC)c1ccc(CN(c2ncc(C)s2)S(=O)(=O)c2ccc(C)cc2)cc1`: the figures for the Ki on Cannabinoid receptor 1 and at Cannabinoid receptor 2 [1] were 340 nM and 14 nM, respectively. Moreover, in the data set listed under Homo sapiens, the Ratio Ki turned out to be 24.

As for `CCN(CC)c1ccc(CN(Cc2ccc(Cl)c(Cl)c2)S(=O)(=O)c2ccc(C)cc2)cc1`, the inhibition constant (Ki) at Cannabinoid receptor 2 [1] worked out at 390 nM.

As to `CCN(CC)c1ccc(CN(Cc2ccc(F)cc2)S(=O)(=O)c2ccc(C)cc2)cc1`, the Ki was 2250 nM on Cannabinoid receptor 1 and 120 nM on Cannabinoid receptor 2 [1]. Also, in the data set listed under Homo sapiens, the Ratio Ki amounted to 20.

Consider `CCN(CC)c1ccc(CN(CCc2ccccc2)S(=O)(=O)c2ccc(C)cc2)cc1`, for which the affinity on Cannabinoid receptor 2 [1], expressed as Ki, was 120 nM.

At Cannabinoid receptor 2 [6], `Cc1ccc(S(=O)(=O)N(CCc2ccccc2)Cc2ccccc2)cc1` gave a Ki of 750 nM.

On to `CCN(CC)c1ccc(CN(Cc2ccco2)S(=O)(=O)c2ccc(C(C)C)cc2)cc1`, for which the figures for the Ki at Cannabinoid receptor 1 and at Cannabinoid receptor 2 [1] were 1300 nM and 31 nM, respectively. In the data set filed under Homo sapiens, the Ratio Ki was 42.

On Cannabinoid receptor 2 [1], `C=CCc1ccc(CN(Cc2ccccc2)S(=O)(=O)c2ccc(C)cc2)cc1` displayed a Ki of 130 nM.

For the compound `CCN(CC)c1ccc(CN(Cc2ccccc2)S(=O)(=O)c2ccc(OC)cc2)cc1`, the inhibition constant Ki is 690 nM on Cannabinoid receptor 1 and 46 nM at Cannabinoid receptor 2 [1]. Also, the Ratio Ki in the data set filed under Homo sapiens was found to be 15.

Take `CCN(CC)c1ccc(CN(Cc2ccc(N(CC)CC)cc2)S(=O)(=O)c2ccc(C)cc2)cc1`: affinity on Cannabinoid receptor 2 [1] was put at a Ki of 540 nM.
